KCNQ1 inh: inhibitors of human KCNQ1 channel, primary screen, cell-based, thallium flux, high-throughput; 310,000 compounds, 1.3% hits; AID 2642, 2010; CHO-K1 KCNQ1, FluxOR thallium flux fluorescence; stronger effect = higher value; Potassium voltage-gated channel subfamily KQT member 1 (Homo sapiens), P51787; B-score at 10 µM;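 active = compounds whose thallium flux B-score, printed positive for inhibition, exceeds three library SD while starting fluorescence stays within three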;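 also: channel opened by potassium depolarization with thallium stimulus after 20 min compound exposure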
KCNQ1 pot: potentiators or activators of KCNQ1 channel, primary screen, cell-based, thallium flux, high-throughput | Potassium voltage-gated channel subfamily KQT member 1 (Homo sapiens), P51787 | CHO-K1 KCNQ1, thallium flux FluxOR fluorescence; stronger effect = higher value | B-score at 10 µM | 310,000 compounds, 0.35% hits | AID 2648, 2010;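 active = fluorescence ratio B-score, a plate-corrected score, at least three library SD, with initial intensity B-score within 5 SD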
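Assay system: CHO-K1 cells stably expressing KCNQ1. Medium: assay buffer for compound exposure, DMSO matched across wells. Timing: 37 °C overnight plating, 90-min dark dye load, 20-min compound pretreatment. Signal: kinetic FluxOR fluorescence, 10 s baseline plus 110 s post-stimulus.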
KCNK9 block: KCNK9 potassium channel inhibitors, primary screen, HEK293 cells, thallium flux | 310,000 compounds, 1.2% hits | B-score at 10 µM | FluxOR thallium flux fluorescence; stronger effect = lower value;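 active = ratio B-score over 3 SD below the library mean, with starting fluorescence within 5 SD of its mean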;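 also: negative B-score means less thallium flux so channel inhibition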
KCNK3 inh: human KCNK3 channel inhibitors, primary screen, CHO cells, FluxOR thallium flux, B-score; Potassium channel subfamily K member 3 (Homo sapiens), O14649; FluxOR fluorescence; stronger effect = lower value; 340,000 compounds, 0.84% hits; B-score at 10 µM;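 active = B-score under library mean minus 4 SD, starting fluorescence ratio at most library mean plus 5 SD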;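 also: more negative B-score means stronger inhibition of thallium flux through KCNK3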
Cl transport mod: KCC2 cotransporter modulators, thallium flux, primary screen, cell-based, HEK293 KCC2, FluoZin-2 fluorescence, MLSMR. Solute carrier family 12 member 5 (Homo sapiens), Q9H2X9. KCC2 cells, thallium flux FluoZin-2 fluorescence. B-score of Tl+ flux slope (higher = more flux/activation; lower = inhibition) at 10 µM. 190,000 compounds, 2.2% hits;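 active = thallium flux slope and its plate-corrected score both differing from the plate sample mean at a set confidence after two filtering rounds, in either direction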;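 also: slope of fluorescence scaled to starting intensity during 10 to 20 s after thallium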
hERG protect: hERG rescue from dofetilide block, primary screen, cell-based, CHO-hERG, FluxOR thallium flux, dofetilide IC70. Voltage-gated inwardly rectifying potassium channel KCNH2 (Homo sapiens), Q12809. dofetilide IC70 present. activation (rescue from dofetilide block), less the hit threshold, % at 10 µM. 310,000 compounds, 0.51% hits. AID 1511, 2009;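 active = activation above the mean of controls blocked by dofetilide plus 5 SD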;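 also: thallium influx through hERG after potassium depolarization seen as dye fluorescence rise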
Of the large screens only hits and unclear results are named; the others gave an inactive call. An excerpt weighted towards active compounds, which were near 4.1% of everything screened.

COc1ccc(-c2csc(NC(=O)CSC(C)C(=O)Nc3cc(C)on3)n2)cc1OC (stereo not given)	none (no result: KCNQ1 inh, KCNQ1 pot, KCNK9 block, Cl transport mod, hERG protect)
O=C(NC1CCCC1)c1cccc(Cl)c1	none
Nc1nonc1-n1nnc(C(=O)N/N=C/c2cccc(Cl)c2Cl)c1CN1CCCC1	hERG protect 40 (no result: Cl transport mod)
O=C(NC(=S)Nc1nc(-c2ccccc2)cs1)c1cccs1	KCNQ1 pot 17, hERG protect 17
CCCCN(C(=O)CCN1C(=O)C2CC=CCC2C1=O)c1c(N)n(CCCC)c(=O)[nH]c1=O (stereo not given)	none (no result: KCNQ1 inh, KCNQ1 pot, KCNK9 block, Cl transport mod, hERG protect)
CCOC(=O)C1=NNC(C(=O)c2ccccc2)C1c1ccc(Cl)cc1 (stereo not given)	none
Cc1c(NS(=O)(=O)c2cccc(C(=O)Nc3cccc(F)c3)c2)c(=O)n(-c2ccccc2)n1C	none (no result: KCNQ1 inh, KCNQ1 pot, KCNK9 block, Cl transport mod, hERG protect)
COc1cc(NC(=O)Cn2cnc(S(=O)(=O)N3CCOCC3)c2)cc(OC)c1OC	none (no result: Cl transport mod)
CCCn1nc(C(=O)Nc2ccc3c(c2)OCO3)c2ccccc2c1=O	none (no result: KCNQ1 inh, KCNQ1 pot, KCNK9 block, Cl transport mod, hERG protect)
COc1ccc(S(=O)(=O)N2CCC(C(=O)NC(c3nc4ccccc4[nH]3)C(C)C)CC2)cc1 (stereo not given)	none (no result: KCNQ1 inh, KCNQ1 pot, KCNK9 block, Cl transport mod, hERG protect)
Cc1ccccc1NC(=S)NCCC(c1ccccc1)c1ccccc1	KCNQ1 inh 7
O=C(Nc1ccc(Br)cc1)c1cccc(S(=O)(=O)Nc2ccccn2)c1	none (no result: Cl transport mod)
CCN(CC(=O)Nc1ccc(Br)cc1)CC(=O)Nc1cc(C)on1	none (no result: KCNQ1 inh, KCNQ1 pot, KCNK9 block, Cl transport mod, hERG protect)
Nc1nc2n(n1)C(=O)CC(c1ccc(Cl)cc1)N2 (stereo not given)	hERG protect 5.0
CC#CC(=O)N1CCCC(C(=O)c2ccc(SC)cc2)C1 (stereo not given)	none (no result: Cl transport mod)
CCCCc1c(C)nc2ccc(Br)cc2c1SCCC#N	KCNK9 block -7.7 (no result: KCNK3 inh)
Cc1ccc(C)c2c1[nH]c1ccc([N+](=O)[O-])cc12	KCNQ1 inh 8
COc1ccc(OC)c(S(=O)(=O)N2CCC(C(=O)Nc3cccc(C)c3)CC2)c1	KCNQ1 inh 6, KCNK9 block -7.9
CCC(C)c1ccccc1NC(=S)NC(=O)c1ccco1 (stereo not given)	KCNQ1 pot 29, hERG protect 31.7 (no result: Cl transport mod)
Cc1onc(-c2ccccc2Cl)c1C(=O)Nc1nnc(-c2ccc(Cl)cc2Cl)s1	KCNQ1 inh 8 (no result: Cl transport mod)
COc1ccccc1C(=O)NNC(=S)NC(=O)c1ccco1	Cl transport mod 16
Cn1c2ccccc2c(=O)c2ccc(C#Cc3ccc(N)cc3)cc21	KCNK9 block -7.34 (no result: Cl transport mod)
O=C(N[C@H]1CCC(=O)N(CCSc2ccc(Br)cc2)CC1)OCc1ccccc1	none (no result: KCNQ1 inh, KCNQ1 pot, KCNK9 block, Cl transport mod, hERG protect)
Fc1ccccc1C1CC(c2ccco2)=Nc2ccccc2S1 (stereo not given)	KCNK9 block -6.9
Cc1ccc(S(=O)(=O)Nc2cccc3ncccc23)s1	Cl transport mod 52
N#Cc1ccc(NCC(=O)Nc2ccc(S(=O)(=O)N3CCCCC3)cc2)cc1	none (no result: KCNQ1 inh, KCNQ1 pot, KCNK9 block, Cl transport mod, hERG protect)
O=C(Cc1ccsc1)OCC(=O)c1ccccc1	none (no result: KCNQ1 inh, KCNQ1 pot, KCNK9 block, Cl transport mod, hERG protect)
O=C(Cn1ncc(Cl)c(Cl)c1=O)c1ccc(Cl)cc1	none
C=C[C@]1(C)C=C2CCC3[C@](C)(CCC[C@@]3(C)C(=O)O)C2CC1 (stereo not given in full)	KCNQ1 pot 9 (no result: Cl transport mod)
Cc1noc(C)c1NC(=O)Nc1cccc2c1O[C@@H](CN(C)Cc1ccc3c(c1)OCO3)[C@@H](C)CN([C@H](C)CO)C2=O	none (no result: KCNQ1 inh, KCNQ1 pot, KCNK9 block, Cl transport mod, hERG protect)
O=C(CSc1nc2ccccc2c(=O)n1Cc1ccco1)NCc1ccccc1	Cl transport mod 4
Cn1c(COc2cccc3ccccc23)nnc1SCC(=O)OC1CCCCC1	none
COc1ccc(N2CCN(C(=O)CN(C3CCCCC3)S(C)(=O)=O)CC2)cc1	hERG protect 32
CCOC(=O)c1c(C)[nH]c(C)c1C(=O)CSc1nc2ccccc2n1CC	none
CCC1CCCCN1c1nc(-c2cccc(OC)c2O)nc2ccccc12 (stereo not given)	KCNK9 block -7.6 (no result: Cl transport mod)
